Measured values reported in ChEMBL document CHEMBL4765231 (J Med Chem, 2016).
Converted amounts (≈) assume the structure as drawn. The source made the active and inactive calls. No cut-off for these calls is given here.

How the values were obtained:
Homo sapiens [1] = species on record: Homo sapiens; assay: Inhibition of late sodium current channel (unknown origin) at 1 uM at 25 Hz frequency by whole cell patch clamp technique relative to control
[2] = Ratio of drug concentration in brain to plasma of coronary artery occlusion-induced ischemia-reperfusion injury rabbit model intravenously administered with compound for 30 mins measured by LC-MS/MS analysis; format: ADME, Oryctolagus cuniculus; conditions: brain and plasma, iv, read-out: BPR
[3] = Inhibition of late sodium current channel (unknown origin) at 25 Hz frequency by whole cell patch clamp technique; conditions: Homo sapiens
NaV1.1 = NaV1.1 (Homo sapiens, UniProt P35498); assay: Inhibition of NaV1.1 (unknown origin) expressed in cells assessed as inhibition of peak INa current at 10 uM at 25 Hz frequency by whole-cell patch clamp method relative to control; format: cell-based; conditions: cells expressing NaV1.1
Procedure, shortened: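 Whole-cell manual patch clamp on non-cardiac NaV1.x channels, run at room temperature. Series resistance was compensated 90% so the command potential was reached within microseconds.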

[4] = Metabolic stability in human microsomes assessed as half life; format: ADME, Microsome
[5] = Metabolic stability in rat microsomes assessed as half life; format: ADME, Microsome
[6] = Metabolic stability in dog microsomes assessed as half life; format: ADME, Canis lupus familiaris, Microsome
Oryctolagus cuniculus [7] = species on record: Oryctolagus cuniculus; assay: Cardioprotective activity in New Zealand White rabbit heart assessed as reversal of ATX-II induced late sodium current prolongation in change in duration of monophasic action potential at 90 percent repolarization at 1 uM by electrocardiographic analysis relative to control; format: functional
NaV1.5 [8] = target: T1, NaV1.5 (Homo sapiens, UniProt Q14524); assay: Inhibition of human NaV1.5 expressed in HEK293 cells assessed as inhibition of peak sodium current measured at frequency 3 Hz at -20 mV resting membrane potential at 1 uM by electrophysiology assay relative to control; format: cell-based; conditions: HEK293 cells expressing human NaV1.5
T1 sequence (Q14524 whole entry): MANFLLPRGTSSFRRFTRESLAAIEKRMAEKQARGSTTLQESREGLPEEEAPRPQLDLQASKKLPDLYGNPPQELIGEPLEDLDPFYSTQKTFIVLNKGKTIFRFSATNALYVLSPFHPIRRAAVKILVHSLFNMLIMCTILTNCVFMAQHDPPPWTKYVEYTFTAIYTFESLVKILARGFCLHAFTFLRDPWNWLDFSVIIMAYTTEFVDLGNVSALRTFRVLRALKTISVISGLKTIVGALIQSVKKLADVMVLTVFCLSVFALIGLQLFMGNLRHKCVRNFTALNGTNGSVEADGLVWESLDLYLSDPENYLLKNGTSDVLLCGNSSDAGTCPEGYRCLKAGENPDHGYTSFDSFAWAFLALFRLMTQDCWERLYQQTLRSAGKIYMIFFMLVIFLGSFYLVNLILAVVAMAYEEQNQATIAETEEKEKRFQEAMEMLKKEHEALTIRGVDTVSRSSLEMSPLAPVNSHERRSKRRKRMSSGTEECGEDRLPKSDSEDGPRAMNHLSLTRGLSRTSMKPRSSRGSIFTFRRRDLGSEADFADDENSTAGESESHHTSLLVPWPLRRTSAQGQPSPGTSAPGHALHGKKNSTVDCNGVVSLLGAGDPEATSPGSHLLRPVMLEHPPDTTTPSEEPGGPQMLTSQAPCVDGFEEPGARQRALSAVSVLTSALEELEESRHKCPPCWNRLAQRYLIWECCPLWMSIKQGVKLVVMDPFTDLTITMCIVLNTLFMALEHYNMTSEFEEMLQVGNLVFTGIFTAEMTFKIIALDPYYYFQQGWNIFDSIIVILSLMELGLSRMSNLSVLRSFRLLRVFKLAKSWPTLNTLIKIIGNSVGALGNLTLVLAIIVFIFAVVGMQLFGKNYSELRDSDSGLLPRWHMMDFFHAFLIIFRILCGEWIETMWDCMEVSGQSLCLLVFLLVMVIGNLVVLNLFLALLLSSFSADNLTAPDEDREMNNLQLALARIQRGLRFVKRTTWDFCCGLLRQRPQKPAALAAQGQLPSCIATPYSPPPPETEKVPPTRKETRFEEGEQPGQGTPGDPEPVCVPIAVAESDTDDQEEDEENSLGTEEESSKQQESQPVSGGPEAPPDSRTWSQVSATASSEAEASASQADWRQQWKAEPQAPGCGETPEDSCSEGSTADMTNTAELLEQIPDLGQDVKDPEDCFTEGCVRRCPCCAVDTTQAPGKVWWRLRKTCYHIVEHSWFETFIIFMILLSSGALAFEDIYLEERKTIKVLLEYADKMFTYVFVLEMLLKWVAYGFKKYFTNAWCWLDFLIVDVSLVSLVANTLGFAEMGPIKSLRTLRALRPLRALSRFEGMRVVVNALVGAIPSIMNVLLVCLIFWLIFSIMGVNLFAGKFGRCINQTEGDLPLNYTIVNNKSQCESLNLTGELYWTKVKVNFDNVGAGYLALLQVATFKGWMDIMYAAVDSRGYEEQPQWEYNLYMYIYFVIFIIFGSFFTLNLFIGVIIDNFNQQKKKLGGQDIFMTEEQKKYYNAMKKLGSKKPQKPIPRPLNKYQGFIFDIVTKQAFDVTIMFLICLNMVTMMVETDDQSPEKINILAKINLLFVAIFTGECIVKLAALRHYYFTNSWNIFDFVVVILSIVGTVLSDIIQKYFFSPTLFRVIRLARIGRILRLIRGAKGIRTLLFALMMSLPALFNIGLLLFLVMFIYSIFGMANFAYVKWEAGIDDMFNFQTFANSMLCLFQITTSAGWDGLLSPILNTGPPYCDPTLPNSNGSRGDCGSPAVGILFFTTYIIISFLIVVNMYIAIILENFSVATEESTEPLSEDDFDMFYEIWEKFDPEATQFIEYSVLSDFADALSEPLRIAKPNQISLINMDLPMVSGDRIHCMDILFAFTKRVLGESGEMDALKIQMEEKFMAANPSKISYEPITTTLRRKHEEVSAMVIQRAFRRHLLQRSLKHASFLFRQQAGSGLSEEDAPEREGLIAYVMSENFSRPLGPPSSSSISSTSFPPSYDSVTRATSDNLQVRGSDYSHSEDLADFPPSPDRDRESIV

NaV1.5 [9] = target: T1, NaV1.5; assay: Inhibition of human NaV1.5 expressed in HEK293 cells assessed as inhibition of peak sodium current measured at frequency 3 Hz at -120 mV resting membrane potential at 0.3 uM by electrophysiology assay relative to control; conditions: HEK293 cells expressing human NaV1.5
NaV1.5 [10] = target: T1, NaV1.5; assay: Inhibition of human NaV1.5 expressed in HEK293 cells assessed as inhibition of peak sodium current measured at frequency 3 Hz at -20 mV resting membrane potential at 3 uM by electrophysiology assay relative to control; format: cell-based; conditions: HEK293 cells expressing human NaV1.5
[11] = Toxicity in rabbit model of left circumflex artery ligation-induced ischemia assessed as increase in VT-VF at 1 mg/kg by electrocardiographic analysis; format: organism-based, Oryctolagus cuniculus; conditions: in vivo
[12] = Toxicity in rabbit model of left circumflex artery ligation-induced ischemia assessed as animal death at 1 mg/kg; format: organism-based, Oryctolagus cuniculus; conditions: in vivo
[13] = Solubility of compound in water; format: physicochemical
Oryctolagus cuniculus [14] = assay: (§1) Cardioprotective activity in New Zealand rabbit model of LAD coronary artery occlusion-induced ischemia-reperfusion injury assessed as inhibition of ST segment elevation intravenously administered with compound for 30 mins followed by induction of ischemia for 15 mins and subsequent reperfusion for 15 mins by electrocardiographic analysis; format: functional
Homo sapiens [15] = species on record: Homo sapiens; assay: Inhibition of L-type calcium channel (unknown origin)
Oryctolagus cuniculus [16] = species on record: Oryctolagus cuniculus; assay: Cardioprotective activity in New Zealand White rabbit heart assessed as reversal of ATX-II induced late sodium current prolongation in change in duration of monophasic action potential at 90 percent repolarization by electrocardiographic analysis relative to control; format: functional, tissue-based
Oryctolagus cuniculus [17] = species on record: Oryctolagus cuniculus; assay: Cardioprotective activity in New Zealand rabbit heart assessed as reversal of ATX-II induced late sodium current increase in QT interval by electrocardiographic analysis; format: functional
Oryctolagus cuniculus [18] = species on record: Oryctolagus cuniculus; assay: as §1, with “at 12 uM” for “intravenously administered with compound”; format: functional; conditions: 1 h, time 60 min
[19] = target: Sodium channel protein type 1 subunit alpha (Homo sapiens, UniProt P35498); assay: Inhibition of peak NaV1.1 (unknown origin) at 10 uM at 10 Hz frequency by manual patch clamp technique
Procedure, shortened: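 Whole-cell manual patch clamp at room temperature, with series resistance compensated 90%.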

[20] = Inhibition of peak sodium current (unknown origin) by manual patch clamp method; set-up: species or system Homo sapiens
Oryctolagus cuniculus [21] = species on record: Oryctolagus cuniculus; assay: Cardioprotective activity in rabbit assessed as decrease in chemically-induced Torsades des Pointes at 14 uM by electrocardiographic analysis; format: functional; set-up: scale not given: the % may be the effect or the level left
Oryctolagus cuniculus [22] = species on record: Oryctolagus cuniculus; assay: as §1, with “at 0.28 uM” for “intravenously administered with compound”; format: functional; set-up: scale not given: the % may be the effect or the level left; conditions: time 60 min, 1 h
Oryctolagus cuniculus [23] = species on record: Oryctolagus cuniculus; assay: as §1, with “at 0.52 uM” for “intravenously administered with compound”; format: functional; set-up: scale not given: the % may be the effect or the level left; conditions: time 60 min, 1 h
[24] = Toxicity in New Zealand rabbit model of LAD coronary artery occlusion-induced ischemia-reperfusion injury assessed as effect on blood pressure at 0.28 to 0.52 uM; set-up: species or system Oryctolagus cuniculus; conditions: in vivo, dose 0.28-0.52 µM
[25] = Toxicity in New Zealand rabbit model of LAD coronary artery occlusion-induced ischemia-reperfusion injury assessed as effect on heart rate at 0.28 to 0.52 uM; set-up: species or system Oryctolagus cuniculus; conditions: in vivo, dose 0.28-0.52 µM
[26] = Toxicity in New Zealand rabbit model of LAD coronary artery occlusion-induced ischemia-reperfusion injury assessed as effect on ECG interval at 0.28 to 0.52 uM; set-up: species or system Oryctolagus cuniculus; conditions: in vivo, dose 0.28-0.52 µM

| inhibition (Homo sapiens [1]) [%] | IC50 [3] [nM] | inhibition at 10 µM (NaV1.1) [%] | half-life [4] [h] | half-life [5] [h] | half-life [6] [h] | SMILES | other results |
| --- | --- | --- | --- | --- | --- | --- | --- |
| 17 |  |  |  |  |  | O=C1c2cc(-c3ccc(C(F)F)cc3)ccc2OCCN1Cc1ncccn1 |  |
| 39 |  |  |  |  |  | Cc1noc(Cn2ncc3ccc(-c4ccc(OC(F)(F)F)cc4)cc3c2=O)n1 | Kp at 0.5 h [2]: 4.4 |
|  | 1610 | 23 | 5.5 | 1.63 | 1.92 | O=C1c2cc(-c3ccc(Cl)c(F)c3)ccc2OCCN1Cc1ncccn1 | Activity (Oryctolagus cuniculus [7]): 58%; inhibition at 1 µM (NaV1.5 [8]): 8% |
| 18 |  |  |  |  |  | O=C1c2cc(-c3ccccc3)ccc2OCCN1Cc1ncccn1 |  |
| 13 |  |  |  |  |  | O=C1c2cc(-c3ccc(OC(F)F)cc3)ccc2OCCN1Cc1ncccn1 |  |
| 4 |  |  |  |  |  | CC(=O)Nc1cc(OC(F)(F)F)ccc1-c1ccc2c(c1)C(=O)N(Cc1ncccn1)CCO2 |  |
| 48 |  |  |  |  |  | Cc1noc(Cn2cnc3ccc(-c4ccc(OC(F)(F)F)cc4)cc3c2=O)n1 | Kp at 0.5 h [2]: 15 |
|  | 3030 |  |  |  |  | O=C1c2cc(-c3cccc(C(F)(F)F)c3)ccc2OCCN1Cc1ncccn1 |  |
|  | 160 | 82 | 2.48 | 1.48 | 3.23 | O=C1c2cc(-c3ccc(OC(F)(F)F)cc3)ccc2OCCN1Cc1ncccc1F | inhibition at 0.3 µM (NaV1.5 [9]): 23% |
| 26 |  |  |  |  |  | O=C1c2cc(-c3ccccc3OC(F)(F)F)ccc2OCCN1Cc1ncccn1 |  |
|  | 970 | 60 | 6.58 | 4.52 | 1.45 | COc1ccnc(CN2CCOc3ccc(-c4ccc(OC(F)(F)F)cc4)cc3C2=O)n1 | inhibition at 1 µM (NaV1.5 [8]): 27% |
| 6 |  |  |  |  |  | CC(=O)Nc1ccnc(CN2CCOc3ccc(-c4ccc(OC(F)(F)F)cc4)cc3C2=O)n1 |  |
|  | 2480 | 52 |  |  |  | Nc1ccnc(CN2CCOc3ccc(-c4ccc(OC(F)(F)F)cc4)cc3C2=O)n1 | inhibition at 3 µM (NaV1.5 [10]): 37% |
|  |  |  |  |  |  | O=C(NCC1CCCCN1)c1cc(OCC(F)(F)F)ccc1OCC(F)(F)F (stereo unspecified) [FLECAINIDE] | Activity [11]: Toxic; Activity [12]: Toxic |
|  | 1620 | 31 | 3.23 | 1.6 | 1.05 | O=C1c2cc(-c3ccc(Cl)cc3)ccc2OCCN1Cc1ncccn1 | Activity (Oryctolagus cuniculus [7]): 68%; inhibition at 3 µM (NaV1.5 [10]): 17% |
| 13 |  |  |  |  |  | COc1ccc(-c2ccc3c(c2)C(=O)N(Cc2ncccn2)CCO3)cc1 |  |
|  | 2070 | 15 | 5.07 | 5.9 | 5.33 | O=C1c2cc(-c3ccc(C(F)(F)F)cc3)ccc2CCN1Cc1ncccn1 | solubility [13]: 28 µM (≈ 10.7 µg/mL); Activity (Oryctolagus cuniculus [7]): 25% |
|  |  |  |  |  |  | COc1ccccc1OCC(O)CN1CCN(CC(=O)Nc2c(C)cccc2C)CC1 (stereo unspecified) [RANOLAZINE] | EC50 (Oryctolagus cuniculus [14]): 8000 nM; inhibition (Homo sapiens [15]): inactive; IC50 (Oryctolagus cuniculus [16]): 16000 nM; Activity (Oryctolagus cuniculus [17]): Active; inhibition in vivo at 12 µM (Oryctolagus cuniculus [18]): 60%; inhibition (INH) [19]: Not Active; IC50 [20]: 428000 nM; Activity (Oryctolagus cuniculus [21]): 60% |
|  | 2310 | 23 | 6.58 | 2.5 | 2.62 | O=C1c2cc(-c3ccc(OC(F)(F)F)cc3)ccc2CCN1Cc1ncccn1 | solubility [13]: 60 µM (≈ 24 µg/mL); Activity (Oryctolagus cuniculus [7]): 6% |
|  | 500 | 67 | 2.5 | 1.15 | 2.78 | O=C1c2cc(-c3ccc(OC(F)(F)F)cc3)ccc2OCCN1Cc1ccccn1 | solubility [13]: < 1 µM |
|  | 1080 | 60 | 5.8 | 3.52 | 6.18 | O=C1c2cc(-c3ccc(C(F)(F)F)cc3)ccc2OCCN1Cc1ncccn1 | EC50 (Oryctolagus cuniculus [14]): 300 nM; Activity (Oryctolagus cuniculus [14]; time 60.0 min): Dose-dependent effect; solubility [13]: 87 µM (≈ 34.7 µg/mL); Activity (Oryctolagus cuniculus [7]): 62%; inhibition at 3 µM (NaV1.5 [10]): 27%; Activity (Oryctolagus cuniculus [22]): 38%; Activity (Oryctolagus cuniculus [23]): 88%; Activity [24]: Non-Toxic; Activity [25]: Non-Toxic; Activity [26]: Non-Toxic |
|  | 2030 | 18 | 4.95 | 4.9 | 0.717 | O=C1c2cc(-c3cccc(OC(F)(F)F)c3)ccc2OCCN1Cc1ncccn1 | Activity (Oryctolagus cuniculus [7]): 29%; inhibition at 3 µM (NaV1.5 [10]): 3% |
|  | 1280 | 35 | 4.02 | 5.13 | 2.6 | O=C1c2cc(-c3ccc(OC(F)(F)F)cc3F)ccc2OCCN1Cc1ncccn1 | Activity (Oryctolagus cuniculus [7]): 39%; inhibition at 3 µM (NaV1.5 [10]): 37% |
|  | 1000 | 67 | 0.467 | 0.467 | 1.55 | O=C1c2cc(-c3ccc(OC(F)(F)F)cc3)ccc2OCCN1CCc1ncccn1 | inhibition at 3 µM (NaV1.5 [10]): 13% |
|  | 770 | 33 | 6.55 | 5.63 |  | O=C1c2cc(-c3ccc(OC(F)(F)F)c(Cl)c3)ccc2OCCN1Cc1ncccn1 | Activity (Oryctolagus cuniculus [7]): 23%; inhibition at 3 µM (NaV1.5 [10]): 15% |
| 3 |  |  |  |  |  | CS(=O)(=O)c1ccc(-c2ccc3c(c2)C(=O)N(Cc2ncccn2)CCO3)cc1 |  |
| 51 |  |  |  |  |  | O=c1c2cc(-c3ccc(C(F)(F)F)cc3)ccc2nnn1Cc1nnc(C2CC2)o1 | EC50 (Oryctolagus cuniculus [14]): 970 nM; Kp at 0.5 h [2]: 0.86 |
